Assay results of several laboratories.
Compare with care: the assays were run in different laboratories.
Cell line: HCT-116
Effect on: cell growth or viability

N.N.[Cl][Pt][Cl]  IC50 (48 h): 16300 nM
CC1=C(O)C(=O)C=C2C1=CC=C1[C@@]2(C)CC[C@@]2(C)[C@@H]3C[C@](C)(C(=O)OCCCn4cc(C=O)c5ccccc54)CC[C@]3(C)CC[C@]12C  IC50 (MTT; 48 h): 570 nM
CC[C@@]1(OC(=O)[C@@H](N)CCCCN)C(=O)OCc2c1cc1n(c2=O)Cc2cc3cc4c(cc3nc2-1)OCO4  IC50 (MTT): 28 nM
CC1=C(O)C(=O)C=C2C1=CC=C1[C@@]2(C)CC[C@@]2(C)[C@@H]3C[C@](C)(C(=O)O)CC[C@]3(C)CC[C@]12C  IC50 (MTT; 48 h): 430 nM
CC[C@@]1(O)C(=O)OCc2c1cc1n(c2=O)Cc2cc3cc4c(cc3nc2-1)OCO4  IC50 (MTT; 72 h): 14 nM
CSC(=NNC(=O)c1ccc(O)cc1)SC  IC50 (MTT; 5 days): > 100000 nM
COc1ccc2c(c1)[nH]c1c(C)nccc12  IC50 (MTT; 72 h): 25100 nM
CC[C@@]1(OC(=O)[C@@H](N)CCSC)C(=O)OCc2c1cc1n(c2=O)Cc2cc3cc4c(cc3nc2-1)OCO4  IC50 (MTT): 56 nM
CN[C@@H]1C[C@H]2O[C@@](C)([C@@H]1OC)n1c3ccccc3c3c4c(c5c6ccccc6n2c5c31)C(=O)NC4  IC50 (MTT): 15 nM
COc1ccc2[nH]cc(CCNc3nccc(Nc4cccc5c4ccn5C)n3)c2c1  IC50 (fluorescence; 72 h): 9.2 nM
CCC1(OC(=O)C(C)c2ccc3cc(OC)ccc3c2)C(=O)OCc2c1cc1n(c2=O)Cc2cc3cc4c(cc3nc2-1)OCO4 (stereo not shown)  IC50 (MTT): 2340 nM
O=c1ccc2ccc3occc3c2o1  IC50 (WST-1; 48 h): 8700 nM
CSC(=NNC(=O)c1ccc(Cl)c(Cl)c1)SC  IC50 (MTT; 5 days): 28000 nM
O=c1ccc2cc3ccoc3cc2o1  IC50 (WST-1; 48 h): 26100 nM
CC[C@@]1(OC(=O)Cc2c(C)n(C(=O)c3ccc(Cl)cc3)c3ccc(OC)cc23)C(=O)OCc2c1cc1n(c2=O)Cc2cc3cc4c(cc3nc2-1)OCO4  IC50 (MTT): 46 nM
N.N.[Cl][Pt][Cl]  IC50 (MTS; 72 h): 41700 nM
COc1cc2c3c(n(CCCN4CCOCC4)c(=O)c2cc1OC)-c1cc2c(cc1C3=O)OCO2  IC50 (72 h): 0.618 µg/mL
CC[C@@]1(OC(=O)[C@@H](N)C(C)C)C(=O)OCc2c1cc1n(c2=O)Cc2cc3cc4c(cc3nc2-1)OCO4  IC50 (MTT): 46 nM
N.N.[Cl][Pt][Cl]  IC50 (SRB): 5300 nM
